Experimental data gathered from unrelated publications.
Each line is one published result; the experiments were not run side by side.
PLCD1: 1-phosphatidylinositol 4,5-bisphosphate phosphodiesterase delta-1 (PLCD1, Homo sapiens, UniProt P51178)
HTR2C: 5-hydroxytryptamine receptor 2C (HTR2C, Homo sapiens, UniProt P28335)
FLT3 ITD: Receptor-type tyrosine-protein kinase FLT3 (FLT3, Homo sapiens, UniProt P36888, ITD)
CSNK1D: Casein kinase I isoform delta (CSNK1D, Homo sapiens, UniProt P48730)
FLT3: Receptor-type tyrosine-protein kinase FLT3 (FLT3, Homo sapiens, UniProt P36888)
FLT3 F691L: Receptor-type tyrosine-protein kinase FLT3 (FLT3, Homo sapiens, UniProt P36888, F691L)

With `CCOc1ccc(C(=O)CC(SCc2ccc(Cl)cc2)C(=O)OC)cc1` (centres unmarked) the Ki was greater than 1000 µM (PLCD1; ligand displacement, FP).
With `COc1cc2c3c(c1OC)-c1c(OC)ccc(N4CCOCC4)c1CC3N(C)CC2` (centres unmarked) the Ki was 2.71 µM (HTR2C; cell-free assay, radioligand).
`O=C(NCCN1CCCCC1)c1ccc(-c2nc3ccc4[nH]ncc4c3c3c2CCCC3)cc1` has an IC50 of 0.741 µM (FLT3 ITD; enzyme activity, inhibitor).
With `CCOc1ccc(C(=O)CC(SCc2ccc(Cl)cc2)C(=O)O)cc1` (centres unmarked) the Ki was 780 µM (PLCD1; ligand displacement, FP).
`O=c1[nH]c(N2CCCC2)nc2ccccc12` gave a Kd of 43.8 µM (CSNK1D; binding, SPR).
`CN(C)CCNC(=O)c1ccc(-c2nc3ccc4[nH]ncc4c3c3c2CCCCC3)c(F)c1` gave an IC50 of 0.053 µM (FLT3; enzyme activity, inhibitor).
`N#Cc1ccc(O)cc1F` has a Kd of 20 to 50 µM (CSNK1D; binding, SPR).
With `O=C(O)c1cc(-c2ccc(-c3ccc(Cl)s3)cc2)c2ccc(-c3ccc(C(F)(F)F)cc3)cc2c1` the Ki was 0.91 µM (HTR2C; cell-free assay, radioligand).
With `N#Cc1ccccc1C#CCO` the Kd was greater than 50 µM (CSNK1D; binding, SPR).
For `COc1ccccc1C(=O)CC(SCc1ccc(Cl)cc1)C(=O)O` (centres unmarked), the Ki was greater than 1000 µM (PLCD1; ligand displacement, FP).
`c1ccc(-c2nnc(NCc3ccccn3)o2)cc1` gave a Kd of greater than 50 µM (CSNK1D; binding, SPR).
For `CCOc1ccc(C(=O)CC(SCc2ccc(Br)cc2)C(=O)O)cc1` (centres unmarked), the Ki was greater than 1000 µM (PLCD1; ligand displacement, FP).
For `Cc1n[nH]c2ccc3nc(-c4ccc(C(=O)NCCN(C)C)cc4)c4c(c3c12)CCC(F)(F)C4`, the IC50 was 0.355 µM (FLT3 ITD; enzyme activity, inhibitor).
For `c1ccc(CNCc2ccc(CN3CCCNCCNCCCNCC3)cc2)nc1`, the Kd was greater than 50 µM (CSNK1D; binding, SPR).
With `O=C(NCC1CC1)c1ccc(-c2nc3ccc4[nH]ncc4c3c3c2CCCC3)cc1` the IC50 was greater than 1 µM (FLT3 ITD; enzyme activity, inhibitor).
For `COc1cc2c3c(c1OC)-c1c(OC)ccc(-c4ccc(C#N)cc4)c1CC3N(C)CC2` (centres unmarked), the Ki was 0.856 µM (5-hydroxytryptamine receptor 2B (HTR2B, Homo sapiens, UniProt P41595); ligand displacement, radioligand).
`CN(C)C(=O)c1cc2cnc(Nc3ccc(C(=O)NCCCCCCOc4cccc5c4C(=O)N(C4CCC(=O)NC4=O)C5=O)cc3)nc2n1C1CCCC1` (centres unmarked) gave a Kd of less than 0.2 µM (Aurora kinase C (AURKC, Homo sapiens, UniProt Q9UQB9); binding, competition with immobilised ligand).
`c1cc(CN2CCCNCCNCCCNCC2)ccc1CN1CCCNCCNCCCNCC1` has a Kd of greater than 50 µM (CSNK1D; binding, SPR).
For `CN(C)CCNC(=O)c1ccc(-c2nc3ccc4[nH]ncc4c3c3c2CCCC3)cc1`, the IC50 was 0.086 µM (FLT3 ITD; enzyme activity, inhibitor).
`C#CCOc1cccc(C(=O)CC(SCc2cccc(Br)c2)C(=O)O)c1` (centres unmarked) gave a Ki of 710 µM (PLCD1; ligand displacement, FP).
`Cc1n[nH]c2ccc3nc(-c4ccc(C(=O)NCCN(C)C)cc4)c4c(c3c12)CCCCC4` gave an IC50 of 0.099 µM (FLT3; enzyme activity, inhibitor).
For `CCOc1cccc(C(=O)CC(SCc2ccc(Cl)cc2)C(=O)O)c1` (centres unmarked), the Ki was 474 µM (PLCD1; ligand displacement, FP).
For `COc1cc2c3c(c1OC)-c1c(OC)ccc(O)c1CC3N(C)CC2` (centres unmarked), the Ki was 4.3 µM (HTR2C; cell-free assay, radioligand).
`CCOC(=O)c1cc(-c2ccc(OCC)cc2)oc1-c1ccc(Cl)cc1` has a Ki of greater than 100 µM (PLCD1; ligand displacement, FP).
For `CNC(=O)c1ccc(OC)c(Br)c1`, the Kd was greater than 50 µM (CSNK1D; binding, SPR).
The IC50 of `Cc1n[nH]c2ccc3nc(-c4ccc(C(=O)NCCN(C)C)cc4F)c4c(c3c12)CCCC4` is reported as 0.072 µM (FLT3 F691L; enzyme activity, inhibitor).
With `CCn1c2ccccc2c2cc(Nc3ccnc(NCCCN4CCOCC4)n3)ccc21` the Kd was greater than 50 µM (CSNK1D; binding, SPR).
`CCOc1ccc(-c2cc(C(=O)O)c(-c3ccc(Cl)cc3)o2)cc1` has a Ki of greater than 100 µM (PLCD1; ligand displacement, FP).
`Cc1n[nH]c2ccc3nc(-c4ccc(C(=O)NCCN(C)C)cc4)c4c(c3c12)CCCC4` has an IC50 of 0.053 µM (FLT3 F691L; enzyme activity, inhibitor).
